Source: PubChem (several laboratories)
The list is not random: actives were taken first. Their share in the collection is about 1.8%.
Platelet DG rel: inhibitors of platelet dense granule secretion, primary screen, cell-based, MLPCN, human platelets; human platelet-rich plasma, SFLLRN dense granule ATP release, luminescence; inhibition, %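 (compounds screened at 7.5 µM in platelet-rich plasma)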; 0.22% of 300,000 active; AID 1663, 2009;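 active = mean replicate score, as percent of positive control, at or above 50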
FXIIa inh 1536: human FXIIa protease inhibitors, primary screen, biochemical, 1536-well; 0.3% of 220,000 active; purified FXIIa, Boc-QGR-AMC fluorogenic substrate, 2 h; inhibition, % at 5 µM; Coagulation factor XII (Homo sapiens), P00748; AID 800, 2007; in the data active = inhibition above about 40%
Thrombin inh: human alpha-thrombin inhibitors, primary screen, counter-screen for coagulation protease inhibitor project, biochemical, 1536-well, fluorogenic AMC substrate; Prothrombin (Homo sapiens), P00734; Boc-VPR-AMC fluorogenic substrate cleavage; inhibition, % at 5 µM; 0.26% of 220,000 active; AID 1046, 2008;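 active = inhibition at or above 40%; inactive = inhibition below 40%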
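System: human alpha-thrombin protein; Compound dosing: one concentration per compound, 5 µM, with 0.2% DMSO; Timing: reaction at room temperature; Technique: AMC fluorescence, 355/460 nm; Controls: enzyme without compound as high, wells lacking enzyme as low.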
FXIa inh 1536: human FXIa protease inhibitors, primary screen, biochemical, 1536-well | Coagulation factor XI (Homo sapiens), P03951 | purified FXIa, Boc-Glu-Ala-Arg-AMC fluorogenic substrate | inhibition, % at 5 µM | 0.14% of 220,000 active | AID 798, 2007;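 active = inhibition of at least 40%; inactive = inhibition below 40%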;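 also: fluorescence of freed AMC excited at 355 nm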
KLK5 inh: human KLK5 protease inhibitors, primary screen, biochemical, 1536-well. Kallikrein-5 (Homo sapiens), Q9Y337. recombinant hK5, fluorogenic AMC substrate cleavage. inhibition, % at 5 µM. 0.59% of 210,000 active;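 active = inhibition of 40% or more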
Target sequence (Q9Y337 67-293 limits assumed): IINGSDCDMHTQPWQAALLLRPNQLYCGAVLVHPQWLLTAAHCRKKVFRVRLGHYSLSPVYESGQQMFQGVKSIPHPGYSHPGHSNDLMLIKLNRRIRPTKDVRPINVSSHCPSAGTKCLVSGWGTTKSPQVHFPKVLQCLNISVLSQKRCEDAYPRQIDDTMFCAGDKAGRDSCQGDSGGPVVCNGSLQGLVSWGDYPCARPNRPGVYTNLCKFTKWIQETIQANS
Wee1 stabilizer: Wee1 degradation inhibitors, primary screen, cell-based, HeLa, Wee1K328M-luciferase, luminescence; HeLa Luc-Wee1K328M stability; 100% = proteasome inhibitor MG132 effect; reporter increase, % at 5 µM; 1.2% of 220,000 active; AID 1321, 2008;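 active = activation above the mean of all tested compounds plus 3 SD, set per screening run, cut at about 8.8% in these data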;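 also: cells exposed to compound for 20 h before luminescence read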
Numbers stand for hits.

How did O=C1NCCN1C(=O)C12CC3CC(CC(C3)C1)C2 do in these assays?
Platelet DG rel: inactive; FXIIa inh 1536: inactive; Thrombin inh: inactive; FXIa inh 1536: inactive; KLK5 inh: inactive; Wee1 stabilizer: 9.1

How did CSc1cccc(N2CC(C(=O)Nc3cccc(S(=O)(=O)N4CCCC4)c3)CC2=O)c1 (stereo not drawn) do in these assays?
Platelet DG rel: inactive

What do the screens show for `COC(C/C=C/[C@H](O)COCc1ccccc1)OC`?
Platelet DG rel: inactive; FXIIa inh 1536: inactive; Thrombin inh: inactive; FXIa inh 1536: inactive; KLK5 inh: inactive

How did COc1ccc(NC(=O)N2CCc3ccccc32)cc1 do in these assays?
Platelet DG rel: 53; FXIIa inh 1536: inactive; Thrombin inh: inactive; FXIa inh 1536: inactive; KLK5 inh: inactive; Wee1 stabilizer: inactive

Results for CCC(C)[C@@H](NC(=O)OC(C)(C)C)c1nnc(S(=O)(=O)Cc2cccc(C)c2)o1 (stereo partly drawn) ?
Platelet DG rel: inactive; FXIIa inh 1536: inactive; Thrombin inh: 51; FXIa inh 1536: inactive; KLK5 inh: inactive; Wee1 stabilizer: inactive

How did O=C1NC2(CCCCC2)NN1c1ccccc1 do in these assays?
Platelet DG rel: inactive; FXIIa inh 1536: inactive; Thrombin inh: 48; FXIa inh 1536: inactive; KLK5 inh: inactive; Wee1 stabilizer: inactive

Results for CNC(=O)c1ccc(N(Cc2ccccc2)S(C)(=O)=O)cc1 ?
Platelet DG rel: inactive; FXIIa inh 1536: 58; Thrombin inh: inactive; FXIa inh 1536: inactive; KLK5 inh: 72; Wee1 stabilizer: inactive

How did c1ccc(-n2ncc3c(NCC4CCCO4)ncnc32)cc1 (stereo not drawn) do in these assays?
Platelet DG rel: inactive; FXIIa inh 1536: inactive; Thrombin inh: inactive; FXIa inh 1536: inactive; KLK5 inh: inactive; Wee1 stabilizer: inactive

How did Cc1ccc(NC(=O)C23CCC(C)(C(=O)[C@H]2Br)C3(C)C)cc1 (stereo partly drawn) do in these assays?
Platelet DG rel: inactive; FXIIa inh 1536: inactive; Thrombin inh: inactive; FXIa inh 1536: inactive; KLK5 inh: inactive; Wee1 stabilizer: 10

How did Cc1oc2c(O)c(O)ccc2c(=O)c1-c1cnn(-c2ccccc2)c1 do in these assays?
Platelet DG rel: inactive; FXIIa inh 1536: inactive; Thrombin inh: inactive; FXIa inh 1536: inactive; KLK5 inh: inactive; Wee1 stabilizer: inactive

What do the screens show for `O=C1C=C(NCc2ccc(Cl)cc2)CC(c2ccco2)C1` (stereo not drawn)?
Platelet DG rel: inactive; FXIIa inh 1536: inactive; Thrombin inh: inactive; FXIa inh 1536: inactive; KLK5 inh: inactive; Wee1 stabilizer: inactive

What do the screens show for `CC(C)N(Cc1ccccc1)C(=O)COc1ccccc1`?
Platelet DG rel: inactive

How did COc1ccc(CCNC(=O)CSc2nc(N)c3c(C)c(C)oc3n2)cc1OC do in these assays?
Platelet DG rel: 74; FXIIa inh 1536: inactive; Thrombin inh: inactive; FXIa inh 1536: inactive; KLK5 inh: inactive; Wee1 stabilizer: inactive

What do the screens show for `Cc1ccc(-n2c(C)cc(C)c(C#N)c2=O)cc1`?
Platelet DG rel: inactive; FXIIa inh 1536: inactive; Thrombin inh: inactive; FXIa inh 1536: inactive; KLK5 inh: inactive; Wee1 stabilizer: inactive

Results for O=C(O)CCCC(=O)N1CC(=O)Nc2ccccc21 ?
Platelet DG rel: inactive; FXIIa inh 1536: inactive; Thrombin inh: inactive; FXIa inh 1536: inactive; KLK5 inh: inactive; Wee1 stabilizer: 9.1

How did CCOC(=O)c1nnn(-c2ccc([N+](=O)[O-])cc2)c1C do in these assays?
Platelet DG rel: inactive; FXIIa inh 1536: inactive; Thrombin inh: inactive; FXIa inh 1536: inactive; KLK5 inh: inactive; Wee1 stabilizer: 8.8

What do the screens show for `COc1cccc(C(=O)NNC(=O)Cc2ccc(Cl)cc2)c1`?
Platelet DG rel: inactive; FXIIa inh 1536: inactive; Thrombin inh: inactive; FXIa inh 1536: inactive; KLK5 inh: inactive; Wee1 stabilizer: inactive

What do the screens show for `COCCNC(=O)/C(C#N)=C/c1ccc(O)cc1`?
Platelet DG rel: 85.6; FXIIa inh 1536: inactive; Thrombin inh: inactive; FXIa inh 1536: inactive; KLK5 inh: inactive; Wee1 stabilizer: inactive

How did CC(Nc1nc2ncn(Cc3ccccc3)c2c(=O)[nH]1)C(=O)O (stereo not drawn) do in these assays?
Platelet DG rel: inactive; FXIIa inh 1536: inactive; Thrombin inh: 62.0; FXIa inh 1536: inactive; KLK5 inh: inactive; Wee1 stabilizer: inactive

What do the screens show for `COC(=O)CS(=O)(=O)c1ccc(C)cc1`?
Platelet DG rel: inactive; FXIIa inh 1536: inactive; FXIa inh 1536: inactive; KLK5 inh: inactive; Wee1 stabilizer: inactive

Results for Cc1ccc2nc3c(cc(C(=O)NCC4CCCO4)n3C)c(=O)n2c1 (stereo not drawn) ?
FXIIa inh 1536: inactive; Thrombin inh: inactive; FXIa inh 1536: inactive; KLK5 inh: inactive; Wee1 stabilizer: inactive

How did CCC(=O)N/C(=N/c1nc(C)cc(C)n1)Nc1ccc(OC)cc1 do in these assays?
Platelet DG rel: inactive; FXIIa inh 1536: inactive; Thrombin inh: 51; FXIa inh 1536: inactive; KLK5 inh: inactive; Wee1 stabilizer: inactive

What do the screens show for `Cc1ccc(OCc2n[nH]c(=S)n2N)cc1C`?
Platelet DG rel: inactive; FXIIa inh 1536: inactive; Thrombin inh: 101; FXIa inh 1536: inactive; KLK5 inh: inactive; Wee1 stabilizer: inactive

How did CC(Oc1coc(CN2CCN(C(=O)c3ccco3)CC2)cc1=O)c1ccccc1 (stereo not drawn) do in these assays?
Platelet DG rel: inactive

Results for CC(O)C1CCC2C3CC[C@H]4CC(O)CCC4(C)C3CC3(OCCO3)C12C (stereo partly drawn) ?
Platelet DG rel: inactive; FXIIa inh 1536: inactive; Thrombin inh: inactive; FXIa inh 1536: inactive; KLK5 inh: 138; Wee1 stabilizer: inactive

What do the screens show for `COc1ccc(-c2noc(Cc3ccccc3OC)n2)cc1`?
Platelet DG rel: inactive; FXIIa inh 1536: inactive; Thrombin inh: inactive; FXIa inh 1536: inactive; KLK5 inh: inactive; Wee1 stabilizer: 8.9

What do the screens show for `Nc1nnc(SCC(=O)Nc2cccc3ccccc23)s1`?
Platelet DG rel: inactive

Results for CSc1nc(C)c(C(=O)C[n+]2ccccc2)cc1C#N ?
Platelet DG rel: inactive; FXIIa inh 1536: inactive; Thrombin inh: inactive; FXIa inh 1536: inactive; KLK5 inh: inactive; Wee1 stabilizer: 9.8

How did O=C(CCCn1c(=S)[nH]c2ccsc2c1=O)Nc1ccc2c(c1)OCCO2 do in these assays?
Platelet DG rel: inactive; FXIIa inh 1536: inactive; Thrombin inh: inactive; FXIa inh 1536: inactive; KLK5 inh: inactive; Wee1 stabilizer: inactive

How did CN1CCN(C(CNS(=O)(=O)c2ccc(Cl)cc2)c2cccnc2)CC1 (stereo not drawn) do in these assays?
Platelet DG rel: inactive; FXIIa inh 1536: inactive; Thrombin inh: inactive; FXIa inh 1536: inactive; KLK5 inh: 42; Wee1 stabilizer: inactive

What do the screens show for `COc1ccc(-n2c(Cc3cccn3C)nnc2SCC(=O)N2CCOCC2)cc1`?
Platelet DG rel: inactive; FXIIa inh 1536: inactive; Thrombin inh: inactive; FXIa inh 1536: inactive; KLK5 inh: inactive; Wee1 stabilizer: 13
